Assay: Interaction with DPPH
Outline: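 DPPH 0.1 mM in absolute ethanol mixed with an equal volume of test compound in ethanol (0.1 mM); ethanol-only control. Kept at room temperature; absorbance at 517 nm recorded after 20 and 60 min. At least triplicate.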

Structure (SMILES) | DPPH (0.1 mmol/L) 20min
CC(=O)Oc1ccccc1C(=O)O [ASA, Acetyl salicylic acid] | 80.5%
CC(Cc1ccc(O)c(O)c1)C(C)Cc1ccc(O)c(O)c1 (centres unmarked) [NDGA, nor-dihydroguaeretic acid] | 94%

— publication PMC6146878 (Molecules : A Journal of Synthetic Chemistry and Natural …, 2003)
